Diaphorase act: diaphorase activation or chemical reduction counter-screen; Diaphorase/resazurin coupled assay, resorufin fluorescence, 16 min; hits give high values; 1 = vehicle wells, 0 = NADH-free wells; hit rate 0.005% among 190,000; activation factor at 20 µM;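 active means diaphorase activity raised at least twofold by the compound at 20 µM; inactive means activation factor below 2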
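Material: Clostridium kluyveri diaphorase, purified enzyme; Quantity: enzyme 0.07 U/mL final; Medium: HEPES pH 7.4 buffer with MgCl2 and Tween 20; Dosing: single compound dose of 20 µM, 1% DMSO final; Schedule: 16 min reaction at room temperature; Measured by: red resorufin fluorescence at 544/590 nm excitation/emission.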
L major viab: inhibitors of Leishmania major promastigote growth | Leishmania major promastigotes, resazurin fluorescence viability | inhibition, % at 10 µM | hit rate 9% among 200,000 | AID 1063;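 further: promastigotes grown with compound for 44 hours at 28 °C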
Diaph inh CS: diaphorase inhibition or chemical oxidation counter-screen; diaphorase resazurin-to-resorufin fluorescence, NADH, 16 min; bacterial (C. kluyveri) enzyme, not human; inhibition, % at 20 µM; hit rate 0.69% among 190,000; AID 1217;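 active means primary screen inhibition at 20 µM above a set limit, cut at about 50% in these data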;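 further: plate controls were DMSO with full reaction for no effect and wells lacking NADH for full effect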
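Assay system: diaphorase enzyme from Clostridium kluyveri. Quantity: enzyme working solution with 0.14 U/mL diaphorase. Schedule: reaction incubation of 16 min at room temperature. Technique: resorufin fluorescence, excitation 544 nm, emission 590 nm. Controls: No-NADH positive control and DMSO neutral control.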
WT yeast gro inh: growth inhibition of WT yeast, mitochondrial fusion screen | AID 1362 | mitochondrial fusion phenotypic screen, WT strain | inhibition, % at 10 µM | hit rate 2.1% among 190,000; in the data active means inhibition above about 58%; tested in S. cerevisiae
G6PDH counter: counter-screen for G6PDH assay hits: L. mesenteroides G6PDH inhibition | hit rate 0.12% among 200,000 | AID 1020 | inhibition, % at 5 µM | Purified L. mesenteroides G6PDH, diaphorase/resazurin coupled fluorescence, 45 min
Active calls of the source: *. Most compounds without a hit are left out; they make up all but 11% or so of the library. Unless noted, no stated cut-off is given here; in the data, active means inhibition above about 50%; inactive means the rest.

How did CCOc1cc(/C=N/NC(=O)c2cc(-c3cccnc3)nc3ccccc23)ccc1O do in these assays?
Diaphorase act: 0.9; L major viab: 0.4; Diaph inh CS: 10.6; WT yeast gro inh: -4.1; G6PDH counter: -4.8

Results for Cc1cc(/C=N/n2cnnc2)c(C)n1-c1ccc(OCc2ccc(Cl)cc2Cl)cc1 ?
Diaphorase act: 0.9; L major viab: 97.6*; Diaph inh CS: 6.4; WT yeast gro inh: 79.9; G6PDH counter: 3.9

How did CC(=O)c1c(C)nc2ccccc2c1N do in these assays?
Diaphorase act: 1; L major viab: 95.8*; Diaph inh CS: 3.6; WT yeast gro inh: 1.4; G6PDH counter: -1.8

What do the screens show for `COc1cc(/C=N/NC(=O)c2cn(-c3cccc(C)n3)cn2)ccc1O`?
Diaphorase act: 0.9; L major viab: 98.3*; Diaph inh CS: 8.5; WT yeast gro inh: 4.1; G6PDH counter: -3.6

How did Cc1cc(C)nc(NNC(=O)c2ccccc2O)n1 do in these assays?
Diaphorase act: 1; L major viab: -3.2; Diaph inh CS: -0.6; WT yeast gro inh: -3.3; G6PDH counter: 7.5

What do the screens show for `CC(Nc1ccc(Br)cn1)c1cc(Cl)ccc1O` (stereo not drawn)?
Diaphorase act: 0.7; L major viab: 92.1*; Diaph inh CS: 27.4; WT yeast gro inh: 72.5*; G6PDH counter: -17.8

Results for CCOC(=O)N1CCN(Cc2nc(CC3CC3)no2)CC1 ?
Diaphorase act: 1; L major viab: -5.6; Diaph inh CS: 3.3; WT yeast gro inh: 6.3; G6PDH counter: -2.9

What do the screens show for `CN(C)S(=O)(=O)c1cccc(NC(=O)Cn2cc(C(F)(F)F)cc(Cl)c2=O)c1`?
Diaphorase act: 0.9; L major viab: -5.4; Diaph inh CS: 7.7; WT yeast gro inh: -2.2; G6PDH counter: 1.8

Results for O=C(CN1CCCC1)N1c2ccccc2Sc2ccc(C(F)(F)F)cc21 ?
Diaphorase act: 1; L major viab: 12.6; Diaph inh CS: -0.6; WT yeast gro inh: -13.6; G6PDH counter: -2.0

Results for O=C(c1ccco1)N1CCN(c2nc(-c3ccc(F)cc3)cs2)CC1 ?
Diaphorase act: 1; L major viab: -7.5; Diaph inh CS: -2.9; WT yeast gro inh: 3.7; G6PDH counter: 0.0

How did COc1ccc(C(C)(C)C)cc1NC(=O)c1ccoc1C do in these assays?
Diaphorase act: 0.9; L major viab: 9.8; Diaph inh CS: 5.8; WT yeast gro inh: 65.0*; G6PDH counter: -5.0

How did S=C(NC1CCCC1)NN1CCOCC1 do in these assays?
Diaphorase act: 0.9; L major viab: -7.1; Diaph inh CS: 7.4; WT yeast gro inh: 5.0; G6PDH counter: 9.0

What do the screens show for `O=C(NN=C1CCCC1)c1ccccc1OCc1ccc(Cl)cc1`?
Diaphorase act: 0.9; L major viab: 1.3; Diaph inh CS: 8.2; WT yeast gro inh: 24.2; G6PDH counter: 0.2

What do the screens show for `Cc1occc1C(=O)N/N=C/C1=C(N2CCOCC2)C(=C\c2ccc(Cl)cc2Cl)/CC1`?
Diaphorase act: 0.8; L major viab: 92.9*; Diaph inh CS: 16.8; WT yeast gro inh: 1.9; G6PDH counter: -3.5

Results for CCOCCc1nnc(NC(=O)C(CC)c2ccccc2)s1 (stereo not drawn) ?
Diaphorase act: 0.9; L major viab: 3.8; Diaph inh CS: 13.5; WT yeast gro inh: 3.8; G6PDH counter: 0.9

How did Cc1cccc(C(=O)CC(=O)c2cc(Cl)ccc2O)c1 do in these assays?
Diaphorase act: 0.8; L major viab: 99.3*; Diaph inh CS: 24.6; WT yeast gro inh: 61.0*; G6PDH counter: 2.3

How did CCSC(=Nc1ccccc1)Nc1ccccc1 do in these assays?
Diaphorase act: 0.8; L major viab: 15.7; Diaph inh CS: 16.9; WT yeast gro inh: 24.8; G6PDH counter: 5.4

What do the screens show for `O=C(Cn1cnc2c(nnn2Cc2ccc(F)cc2)c1=O)NCc1ccco1`?
Diaphorase act: 0.8; L major viab: -8.2; Diaph inh CS: 15.6; WT yeast gro inh: -4.7; G6PDH counter: 10.2

How did Cc1ccc2nc(C)cc(C(=O)N3CCCC(CO)(Cc4ccccc4C)C3)c2c1 (stereo not drawn) do in these assays?
Diaphorase act: 0.8; L major viab: 60.7*; Diaph inh CS: 18.4; WT yeast gro inh: 34.1; G6PDH counter: 6.7

Results for O=C(C1CCCN(S(=O)(=O)c2cccs2)C1)N1CCN(C2CCCCC2)CC1 (stereo not drawn) ?
Diaphorase act: 0.9; L major viab: 83.0*; Diaph inh CS: 8.3; WT yeast gro inh: -11.6; G6PDH counter: 18.6

Results for COc1ccc(-c2nc(CN(CC3CCC(=O)N3)C(C)C)c(C)o2)c(C)c1C (stereo not drawn) ?
Diaphorase act: 0.8; L major viab: 79.2*; Diaph inh CS: 16.5; WT yeast gro inh: 22.9; G6PDH counter: 12.7

How did CN(C)c1ccc(NC(=O)Cn2ncn3c(cc4ccccc43)c2=O)cc1 do in these assays?
Diaphorase act: 0.9; L major viab: 57.9*; Diaph inh CS: 13.2; WT yeast gro inh: 0.0; G6PDH counter: 7.5

What do the screens show for `Cc1nc2cc(C(=O)OCC(=O)NC34CC5CC(CC(C5)C3)C4)ccc2n1-c1ccccc1`?
Diaphorase act: 1; L major viab: -1.8; Diaph inh CS: 1.6; WT yeast gro inh: 59.0*; G6PDH counter: -21.1

Results for Cc1ccc(OCc2nc(-c3cccs3)no2)c([N+](=O)[O-])c1 ?
Diaphorase act: 0.9; L major viab: -5.7; Diaph inh CS: 6.5; WT yeast gro inh: -4.2; G6PDH counter: 2.5

What do the screens show for `COc1ccc(NCc2ccc3c(c2)OCO3)cc1Cl`?
Diaphorase act: 0.8; L major viab: 83.7*; Diaph inh CS: 17.5; WT yeast gro inh: -2.6; G6PDH counter: -5.9

What do the screens show for `Cc1cc(C2=NNC(=NC3CC3)SC2)c(C)n1-c1ccccc1F`?
Diaphorase act: 1; L major viab: 76.7*; Diaph inh CS: -2.4; WT yeast gro inh: -4.3; G6PDH counter: 0.6

What do the screens show for `COc1ccc(CNC(=S)Nc2ccc3nc(N4CCOCC4)cc(C)c3c2)cc1`?
Diaphorase act: 0.6; L major viab: 4.8; Diaph inh CS: 37.7; WT yeast gro inh: 6.1; G6PDH counter: 8.6

What do the screens show for `CC(OC(=O)c1cccs1)C(=O)NCC1CCCO1` (stereo not drawn)?
Diaphorase act: 1; L major viab: -5.1; Diaph inh CS: -4.8; WT yeast gro inh: -3.6; G6PDH counter: 23.1

What do the screens show for `CCNC(=S)N/N=C/c1cccc(/C=N/NC(=S)NCC)c1`?
Diaphorase act: 0.9; L major viab: -3.8; Diaph inh CS: 7.2; WT yeast gro inh: 2.4; G6PDH counter: 16.3
